Laboratory results published in ChEMBL document CHEMBL4130494, “Crassiflorone derivatives that inhibit Trypanosoma brucei glyceraldehyde-3-phosphate dehydrogenase (TbGAPDH) and Trypanosoma cruzi trypanothione reductase (TcTR) and display trypanocidal activity” (Eur J Med Chem, 2017).
Values after ≈ are worked out from the molar mass of the structure shown. Active and inactive are the calls of the source. The rule behind the calls is not given here.

What was measured:
Trypanosoma brucei = test: Inhibition of Trypanosoma brucei glyceraldehyde-3-phosphate dehydrogenase at 10 uM using GAP as substrate in presence of NAD+ by spectrophotometric method relative to control
Method in brief: (§1)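 Recombinant TbGAPDH (200–300 μg protein) in 10 mM triethanolamine, 1.7 mM NaHCO3, 100 mM KCl, 5 mM MgSO4, 1 mM EDTA, pH 7.6, 25 °C, with 400 μM NAD+, 500 μM KH2PO4, 300 μM GAP; NAD+ reduction followed at 340 nm; inhibitors from DMSO stocks; triplicate; reported as percentage activity.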

[1] = target: Trypanothione reductase (Trypanosoma cruzi) (UniProt P28593); test: Inhibition of Trypanosoma cruzi trypanothione reductase assessed as reduction in NADPH consumption at 10 uM using 100 uM trypanothione disulfide as substrate by spectrophotometric method
Chain of Trypanothione reductase (Trypanosoma cruzi) (P28593 whole entry, looked up): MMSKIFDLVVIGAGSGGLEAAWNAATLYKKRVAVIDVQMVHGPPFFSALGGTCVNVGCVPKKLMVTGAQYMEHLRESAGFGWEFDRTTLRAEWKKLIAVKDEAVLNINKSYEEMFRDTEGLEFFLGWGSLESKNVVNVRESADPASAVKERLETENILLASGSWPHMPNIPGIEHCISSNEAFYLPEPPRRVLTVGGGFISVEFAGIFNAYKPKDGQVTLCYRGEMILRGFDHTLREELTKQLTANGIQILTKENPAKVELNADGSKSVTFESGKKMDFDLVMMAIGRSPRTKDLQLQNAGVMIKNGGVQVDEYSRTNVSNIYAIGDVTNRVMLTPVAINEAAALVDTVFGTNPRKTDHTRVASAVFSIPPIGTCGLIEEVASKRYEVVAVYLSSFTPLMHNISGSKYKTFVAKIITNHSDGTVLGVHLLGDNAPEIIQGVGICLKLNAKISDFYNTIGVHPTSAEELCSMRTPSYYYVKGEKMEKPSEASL
Method in brief: (§2)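 Recombinant TcTR (5–10 mU) at 25 °C in 40 mM HEPES, 1 mM EDTA, pH 7.5, 100 μM NADPH, 5% DMSO; started with trypanothione disulfide; NADPH consumption read at 340 nm; percentage inhibition calculated.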

[2] = target: Trypanothione reductase (Trypanosoma cruzi) (UniProt P28593); test: Inhibition of Trypanosoma cruzi trypanothione reductase assessed as reduction in NADPH consumption at 10 uM using 40 uM trypanothione disulfide as substrate by spectrophotometric method; method in brief: as §2
Trypanothione reductase [3] = target: T1, Trypanothione reductase (Trypanosoma cruzi, UniProt P28593); test: Mixed-type inhibition of Trypanosoma cruzi trypanothione reductase assessed as reduction in NADPH consumption using varying levels of trypanothione disulfide as substrate by Lineweaver-Burk plot analysis
T1 sequence (P28593 whole entry): as the sequence (P28593 whole entry, looked up) above
Method in brief: (§3)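 Same TcTR assay with two fixed inhibitor concentrations and TS2 at 20, 40, 60, 100, 200 μM; inhibition type from Lineweaver–Burk plots; Ki by nonlinear least-squares fit of direct plot; inhibitor assays at least duplicate.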

[4] = system: Trypanosoma brucei brucei; test: Growth inhibition of Trypanosoma brucei brucei Lister 427 bloodstream forms at 10 uM by SYBR Green based assay relative to control; type: functional; conditions: read-out: GI
Leishmania infantum = test: Growth inhibition of Leishmania infantum MHOM/BR/72/BH046 amastigotes infected in human THP1 cells at 10 uM after 48 hrs by Draq 5 staining based high-content automated imaging analysis relative to control; type: functional; conditions: MHOM/BR/72/BH046, THP-1, 48 h, read-out: GI
Method in brief: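 THP-1 cells differentiated 48 h with 50 ng/mL PMA, infected 24 h with 6-day-old promastigotes (50 per cell), then treated 48 h; 0.5% DMSO negative, 10 µM amphotericin B positive. Paraformaldehyde-fixed, Draq5-stained, imaged; infection ratio normalized to DMSO-treated infected and non-infected controls.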

Trypanosoma cruzi = test: Growth inhibition of Trypanosoma cruzi Y trypamastigotes infected in human U2OS cells at 10 uM after 72 hrs by Draq 5 staining based high-content automated imaging analysis relative to control; type: functional; conditions: read-out: GI
Method in brief: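 U2OS cells (3,000/well) co-seeded with Y strain trypomastigotes at 5:1 right after compound addition; 72 h at 37 °C, 5% CO2. Fixed, stained, imaged and normalized as for the Leishmania assay; host toxicity from cell ratio against negative-control wells.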

hERG (KCNH2) = hERG (KCNH2) (Homo sapiens, UniProt Q12809); test: Inhibition of Tracer Red binding to human ERG expressed in membranes at 10 uM by fluorescence polarization assay relative to control; conditions: membranes expressing human ERG, probe Tracer Red
Chain of hERG (KCNH2) (Q12809 whole entry): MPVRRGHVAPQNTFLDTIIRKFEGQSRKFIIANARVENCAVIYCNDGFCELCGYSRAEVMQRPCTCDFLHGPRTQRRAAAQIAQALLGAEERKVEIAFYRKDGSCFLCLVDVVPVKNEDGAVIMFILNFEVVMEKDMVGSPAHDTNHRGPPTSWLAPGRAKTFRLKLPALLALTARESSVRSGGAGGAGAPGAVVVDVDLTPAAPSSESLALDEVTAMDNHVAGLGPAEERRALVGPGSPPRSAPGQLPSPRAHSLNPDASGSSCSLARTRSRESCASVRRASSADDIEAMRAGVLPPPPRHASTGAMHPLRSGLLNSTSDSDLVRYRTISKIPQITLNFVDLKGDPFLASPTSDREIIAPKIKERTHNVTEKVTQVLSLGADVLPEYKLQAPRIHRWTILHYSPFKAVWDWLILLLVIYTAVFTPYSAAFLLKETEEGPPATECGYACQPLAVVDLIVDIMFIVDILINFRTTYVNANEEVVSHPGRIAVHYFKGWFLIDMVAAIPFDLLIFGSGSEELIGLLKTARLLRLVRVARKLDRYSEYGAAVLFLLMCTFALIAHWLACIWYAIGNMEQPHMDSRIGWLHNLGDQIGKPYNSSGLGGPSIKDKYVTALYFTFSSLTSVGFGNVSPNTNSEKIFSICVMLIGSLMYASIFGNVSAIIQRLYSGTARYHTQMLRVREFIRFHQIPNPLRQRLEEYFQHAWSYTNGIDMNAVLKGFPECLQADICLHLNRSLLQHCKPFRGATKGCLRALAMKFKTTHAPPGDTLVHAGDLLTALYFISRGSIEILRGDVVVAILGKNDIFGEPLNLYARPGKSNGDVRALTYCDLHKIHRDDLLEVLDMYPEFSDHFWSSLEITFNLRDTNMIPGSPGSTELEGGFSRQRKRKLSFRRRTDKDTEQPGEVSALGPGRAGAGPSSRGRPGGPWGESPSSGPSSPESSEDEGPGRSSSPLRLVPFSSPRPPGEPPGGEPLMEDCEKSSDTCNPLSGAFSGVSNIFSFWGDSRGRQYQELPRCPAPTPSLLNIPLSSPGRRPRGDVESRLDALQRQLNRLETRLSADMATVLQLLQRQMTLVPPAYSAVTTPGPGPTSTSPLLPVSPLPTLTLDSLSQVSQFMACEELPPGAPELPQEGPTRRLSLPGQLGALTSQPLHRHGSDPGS
Method in brief: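 Fluorescence polarization displacement of a high-affinity red fluorescent tracer from hERG channel–containing membrane fraction.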

CYP1A2 = target: T2, CYP1A2 (Homo sapiens, UniProt P05177); test: Inhibition of human CYP1A2 at 10 uM by P450-Glo assay relative to control; type: ADME
T2 sequence (P05177 whole entry): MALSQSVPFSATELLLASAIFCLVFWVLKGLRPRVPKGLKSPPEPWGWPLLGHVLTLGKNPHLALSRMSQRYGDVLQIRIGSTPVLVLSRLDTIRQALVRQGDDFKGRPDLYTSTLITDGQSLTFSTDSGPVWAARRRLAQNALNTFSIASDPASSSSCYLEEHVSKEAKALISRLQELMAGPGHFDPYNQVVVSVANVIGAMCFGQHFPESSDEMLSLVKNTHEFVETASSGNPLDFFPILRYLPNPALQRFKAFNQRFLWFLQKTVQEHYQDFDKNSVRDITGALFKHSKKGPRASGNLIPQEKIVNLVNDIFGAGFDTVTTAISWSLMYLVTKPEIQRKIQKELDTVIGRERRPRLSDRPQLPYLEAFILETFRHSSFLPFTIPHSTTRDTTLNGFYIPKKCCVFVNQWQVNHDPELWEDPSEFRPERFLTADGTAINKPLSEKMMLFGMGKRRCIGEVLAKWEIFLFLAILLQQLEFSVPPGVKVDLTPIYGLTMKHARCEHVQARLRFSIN
Method in brief: (§4)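 P450-Glo luminescent platform: CYP action on each substrate generates light; decreased light taken as inhibition.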

CYP2C9 = CYP2C9 (Homo sapiens, UniProt P11712); test: Inhibition of human CYP2C9 at 10 uM by P450-Glo assay relative to control; type: ADME; method in brief: as §4
Chain of CYP2C9 (P11712 whole entry): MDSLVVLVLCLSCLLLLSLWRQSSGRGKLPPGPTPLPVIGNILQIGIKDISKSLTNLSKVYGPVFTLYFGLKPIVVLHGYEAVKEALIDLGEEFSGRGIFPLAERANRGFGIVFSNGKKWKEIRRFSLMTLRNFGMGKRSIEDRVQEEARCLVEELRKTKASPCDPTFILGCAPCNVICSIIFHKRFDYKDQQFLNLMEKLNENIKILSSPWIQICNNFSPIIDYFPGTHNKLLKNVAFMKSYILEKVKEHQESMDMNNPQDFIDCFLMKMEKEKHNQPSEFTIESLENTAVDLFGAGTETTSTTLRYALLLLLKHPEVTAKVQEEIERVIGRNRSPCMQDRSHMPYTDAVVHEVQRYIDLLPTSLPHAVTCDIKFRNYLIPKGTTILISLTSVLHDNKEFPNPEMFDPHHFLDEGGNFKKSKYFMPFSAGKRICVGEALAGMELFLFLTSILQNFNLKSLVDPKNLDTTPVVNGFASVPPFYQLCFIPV

CYP2C19 = CYP2C19 (Homo sapiens, UniProt P33261); test: Inhibition of human CYP2C19 at 10 uM by P450-Glo assay relative to control; type: ADME; method in brief: as §4
Chain of CYP2C19 (P33261 whole entry): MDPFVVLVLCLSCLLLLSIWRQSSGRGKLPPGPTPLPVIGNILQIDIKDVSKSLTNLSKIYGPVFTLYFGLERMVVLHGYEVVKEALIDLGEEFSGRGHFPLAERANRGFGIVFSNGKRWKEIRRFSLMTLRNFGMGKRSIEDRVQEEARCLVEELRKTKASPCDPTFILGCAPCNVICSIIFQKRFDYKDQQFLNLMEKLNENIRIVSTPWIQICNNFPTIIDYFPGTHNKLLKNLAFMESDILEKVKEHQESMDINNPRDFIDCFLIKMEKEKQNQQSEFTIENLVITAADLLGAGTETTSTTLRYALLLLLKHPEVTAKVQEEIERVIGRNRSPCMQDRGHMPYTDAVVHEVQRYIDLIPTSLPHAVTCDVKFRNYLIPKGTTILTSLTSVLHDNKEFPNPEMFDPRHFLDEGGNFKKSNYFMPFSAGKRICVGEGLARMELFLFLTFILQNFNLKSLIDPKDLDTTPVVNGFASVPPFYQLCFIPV

CYP2D6 = CYP2D6 (Homo sapiens, UniProt P10635); test: Inhibition of human CYP2D6 at 10 uM by P450-Glo assay relative to control; type: ADME; method in brief: as §4
Chain of CYP2D6 (P10635 whole entry): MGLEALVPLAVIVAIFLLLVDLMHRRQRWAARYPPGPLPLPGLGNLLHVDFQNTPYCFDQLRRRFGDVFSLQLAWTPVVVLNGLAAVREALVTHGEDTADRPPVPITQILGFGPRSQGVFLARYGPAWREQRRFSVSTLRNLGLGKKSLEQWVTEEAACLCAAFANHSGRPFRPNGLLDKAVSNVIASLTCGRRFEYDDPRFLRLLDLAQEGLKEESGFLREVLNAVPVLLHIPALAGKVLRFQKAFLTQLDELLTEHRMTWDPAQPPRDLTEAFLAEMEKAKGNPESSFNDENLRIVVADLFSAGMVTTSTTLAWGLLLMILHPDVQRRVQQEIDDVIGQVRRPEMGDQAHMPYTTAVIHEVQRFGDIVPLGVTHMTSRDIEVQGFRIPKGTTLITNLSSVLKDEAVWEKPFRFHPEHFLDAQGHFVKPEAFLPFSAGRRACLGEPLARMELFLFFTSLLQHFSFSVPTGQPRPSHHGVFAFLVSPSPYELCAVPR

CYP3A4 = CYP3A4 (Homo sapiens, UniProt P08684); test: Inhibition of human CYP3A4 at 10 uM by P450-Glo assay relative to control; type: ADME; method in brief: as §4
Chain of CYP3A4 (P08684 whole entry): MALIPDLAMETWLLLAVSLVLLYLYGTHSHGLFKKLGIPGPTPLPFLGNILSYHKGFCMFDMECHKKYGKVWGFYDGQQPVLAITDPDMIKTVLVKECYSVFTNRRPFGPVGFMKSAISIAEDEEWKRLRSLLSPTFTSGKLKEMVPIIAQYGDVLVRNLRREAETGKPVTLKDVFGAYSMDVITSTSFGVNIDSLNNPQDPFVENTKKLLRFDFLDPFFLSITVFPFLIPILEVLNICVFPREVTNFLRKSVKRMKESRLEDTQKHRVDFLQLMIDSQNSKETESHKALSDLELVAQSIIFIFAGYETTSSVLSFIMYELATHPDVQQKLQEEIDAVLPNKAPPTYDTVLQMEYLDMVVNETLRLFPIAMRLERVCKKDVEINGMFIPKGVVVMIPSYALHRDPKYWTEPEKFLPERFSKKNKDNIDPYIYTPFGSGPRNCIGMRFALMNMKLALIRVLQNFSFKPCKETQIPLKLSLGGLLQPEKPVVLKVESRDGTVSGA

[5] = Cytotoxicity against human A549 cells assessed as cell growth at 10 uM by CellTiter-Glo assay relative to control; type: cell-based; conditions: read-out: Activity
Method in brief: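 A549 cells; cellular ATP measured by CellTiter-Glo luminescence as a proxy for cell number; paclitaxel 10 μM as positive control.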

786-0 = test: Cytotoxicity against human 786-O cells assessed as mitochondrial viability at 10 uM by CMXRos staining based high-content imaging analysis relative to control; type: cell-based; conditions: 786-0, 10 µM
Method in brief: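 786-O cells kept in RPMI-1640 with 2 mM glutamine, 10% FCS, streptomycin and penicillin G; mitochondria of live cells stained with MitoTracker Red CMXRos and imaged by high-content imaging.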

[6] = target: T3, Pteridine reductase 1 (Leishmania major) (UniProt Q01782); test: Inhibition of Leishmania major pteridine reductase 1 assessed as reduction in conversion of dihydrobiopterin to tetrahydrobiopterin at 20 uM up to 50 mins in presence of NADPH by cytochrome c reduction coupled photometric assay relative to control
T3 sequence (whole entry): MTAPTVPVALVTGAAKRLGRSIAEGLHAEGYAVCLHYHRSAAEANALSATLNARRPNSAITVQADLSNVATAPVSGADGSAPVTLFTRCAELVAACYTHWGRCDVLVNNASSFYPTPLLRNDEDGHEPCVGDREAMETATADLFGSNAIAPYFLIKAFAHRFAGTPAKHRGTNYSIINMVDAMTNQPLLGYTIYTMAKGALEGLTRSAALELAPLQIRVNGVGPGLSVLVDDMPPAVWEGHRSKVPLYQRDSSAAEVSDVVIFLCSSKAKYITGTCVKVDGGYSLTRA

[7] = target: T4, Pteridine reductase, putative (Trypanosoma brucei) (UniProt Q581W1); test: Inhibition of Trypanosoma brucei pteridine reductase 1 assessed as reduction in conversion of dihydrobiopterin to tetrahydrobiopterin at 20 uM up to 50 mins in presence of NADPH by cytochrome c reduction coupled photometric assay relative to control
T4 sequence (whole entry): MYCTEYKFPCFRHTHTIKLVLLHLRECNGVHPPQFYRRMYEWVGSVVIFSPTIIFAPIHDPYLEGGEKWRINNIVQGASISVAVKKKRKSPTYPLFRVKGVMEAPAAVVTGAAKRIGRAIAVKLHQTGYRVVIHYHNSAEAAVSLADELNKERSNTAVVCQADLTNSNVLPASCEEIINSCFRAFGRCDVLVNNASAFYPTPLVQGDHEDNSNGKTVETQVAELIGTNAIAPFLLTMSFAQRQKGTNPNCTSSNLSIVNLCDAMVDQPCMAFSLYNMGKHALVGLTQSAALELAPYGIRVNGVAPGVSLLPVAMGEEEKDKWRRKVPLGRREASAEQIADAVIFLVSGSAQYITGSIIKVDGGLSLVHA

[8] = Solubility in PBS after overnight incubation by nephelometry; type: physicochemical
[9] = Solubility in pH 7.4 Hanks simulated body fluid after overnight incubation by nephelometry; type: physicochemical
[10] = Inhibition of Trypanosoma brucei glyceraldehyde-3-phosphate dehydrogenase using GAP as substrate in presence of NAD+ by spectrophotometric method; method in brief: as §1
[11] = target: Trypanothione reductase (Trypanosoma cruzi) (UniProt P28593); test: Inhibition of Trypanosoma cruzi trypanothione reductase assessed as reduction in NADPH consumption at 100 uM using 100 uM trypanothione disulfide as substrate by spectrophotometric method relative to control; method in brief: as §2
[12] = target: Trypanothione reductase (Trypanosoma cruzi) (UniProt P28593); test: Inhibition of Trypanosoma cruzi trypanothione reductase assessed as reduction in NADPH consumption at 100 uM using 40 uM trypanothione disulfide as substrate by spectrophotometric method relative to control; method in brief: as §2
[13] = system: Trypanosoma brucei brucei; test: Growth inhibition of Trypanosoma brucei brucei Lister 427 bloodstream forms at 50 uM by SYBR Green based assay relative to control; type: functional; conditions: read-out: GI
[14] = target: T3, Pteridine reductase 1 (Leishmania major); test: Inhibition of Leishmania major pteridine reductase 1 assessed as reduction in conversion of dihydrobiopterin to tetrahydrobiopterin at 50 uM up to 50 mins in presence of NADPH by cytochrome c reduction coupled photometric assay relative to control
[15] = target: T4, Pteridine reductase, putative (Trypanosoma brucei); test: Inhibition of Trypanosoma brucei pteridine reductase 1 assessed as reduction in conversion of dihydrobiopterin to tetrahydrobiopterin at 50 uM up to 50 mins in presence of NADPH by cytochrome c reduction coupled photometric assay relative to control
[16] = Inhibition of Trypanosoma brucei glyceraldehyde-3-phosphate dehydrogenase
Trypanothione reductase [17] = target: T1, Trypanothione reductase; test: Inhibition of Trypanosoma cruzi trypanothione reductase
Trypanothione reductase [18] = target: T1, Trypanothione reductase; test: Non-competitive inhibition of Trypanosoma cruzi trypanothione reductase assessed as reduction in NADPH consumption using varying levels of trypanothione disulfide as substrate by Lineweaver-Burk plot analysis; method in brief: as §3
[19] = target: Trypanothione reductase (Trypanosoma cruzi) (UniProt P28593); test: Inhibition of Trypanosoma cruzi trypanothione reductase assessed as reduction in NADPH consumption at 20 uM using 100 uM trypanothione disulfide as substrate by spectrophotometric method relative to control; method in brief: as §2
[20] = target: Trypanothione reductase (Trypanosoma cruzi) (UniProt P28593); test: Inhibition of Trypanosoma cruzi trypanothione reductase assessed as reduction in NADPH consumption at 20 uM using 40 uM trypanothione disulfide as substrate by spectrophotometric method relative to control; method in brief: as §2
[21] = target: T3, Pteridine reductase 1 (Leishmania major); test: Inhibition of Leishmania major pteridine reductase 1 assessed as reduction in conversion of dihydrobiopterin to tetrahydrobiopterin at 10 uM up to 50 mins in presence of NADPH by cytochrome c reduction coupled photometric assay relative to control
[22] = target: T4, Pteridine reductase, putative (Trypanosoma brucei); test: Inhibition of Trypanosoma brucei pteridine reductase 1 assessed as reduction in conversion of dihydrobiopterin to tetrahydrobiopterin at 10 uM up to 50 mins in presence of NADPH by cytochrome c reduction coupled photometric assay relative to control

inhibition (Trypanosoma brucei) | inhibition at 10 µM (CYP1A2) | inhibition at 10 µM (CYP2C9) | inhibition at 10 µM (CYP2C19) | inhibition at 10 µM (CYP2D6) | inhibition at 10 µM (CYP3A4) | solubility kinetic [8] | solubility kinetic [9] | Structure (SMILES) | inhibition at 10 µM (hERG (KCNH2)) | viability at 10 µM [5] | Activity (786-0) | further results
64% | 57.3% | 61.5% | 107% | 102% | 40.8% | 14 µM (≈ 4.65 µg/mL) | 70 µM (≈ 23.3 µg/mL) | O=C1c2oc3c(c2C(=O)c2cccc(O)c21)c(=O)oc1ccccc13 | 67.1% | 138% | 82.16% | inhibition [1]: 37.8%; inhibition [2]: 65%; Ki (Trypanothione reductase [3]): 5.6 µM; inhibition of growth at 10 µM [4]: < 20%; inhibition of growth at 10 µM (Leishmania infantum): < 20%; inhibition of growth at 10 µM (Trypanosoma cruzi): < 20%; inhibition [6]: 28.1%; inhibition [7]: 0.94%
75% | 37.8% | 85.9% | 63.6% | 71.5% | 46.8% | 14 µM (≈ 4.86 µg/mL) | 35 µM (≈ 12.2 µg/mL) | Nc1ccc2oc(=O)c3c4c(oc3c2c1)C(=O)c1c(O)cccc1C4=O | -7.99% | 157% | 97.94% | IC50 [10]: 2.1 µM; inhibition [11]: inactive; inhibition [12]: inactive; inhibition of growth at 50 µM [13]: 77%; inhibition [14]: 6.19%; inhibition [15]: 5.82%
– | – | – | – | – | – | – | – | CN(C)CCOc1cc2ccc(OC3=CC(=O)c4cc5ccccc5cc4C3=O)cc2oc1=O | – | – | – | IC50 [16]: 5.4 µM; Ki (Trypanothione reductase [17]): 2.3 µM
– | 99.2% | 89.3% | 55.5% | 108% | 38.5% | 70 µM (≈ 24.2 µg/mL) | 35 µM (≈ 12.1 µg/mL) | COc1cccc2c1C(=O)c1oc3c(c1C2=O)c(=O)oc1ccccc13 | 42.7% | 166% | 89.95% | Ki (Trypanothione reductase [18]): 22.4 µM; inhibition [19]: 41.1%; inhibition [20]: 42.6%; inhibition [21]: -3.51%; inhibition [22]: -5.69%
